Data from ChEMBL document CHEMBL1123589, “Phenylpiperazine-based radiopharmaceuticals for brain imaging. 3. Synthesis and evaluation of radioiodinated 1-alkyl-4-phenylpiperazines” (J Med Chem, 1987).

Legend:
Conditions in all cases: in vivo
Rattus norvegicus [1] = test: The biodistribution of the [125I]-labeled compound in rats after intravenous injection was evaluated in liver at 1.00 hrs; value ranges from 0.54-0.58 (ID.kg/g); assay type: ADME, organism-based
Method in brief: (§1)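 Male Sprague-Dawley rats (250–300 g), under ether anesthesia, given 10–15 μCi of the NCA ¹²⁵I-labeled agent iv in 0.1 mL saline. Groups of N = 3 were killed at 0.25, 1 or 4 h. Blood and tissues were removed, weighed and counted in a γ-well scintillation counter. Values are mean % ID·kg/g (range).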

Rattus norvegicus [2] = test: The biodistribution of the [125I]-labeled compound in rats after intravenous injection was evaluated in adrenal at 0.25 hrs; value ranges from 1.25-1.44 (ID.kg/g); assay type: ADME, organism-based
Method in brief: (§2)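 Male Sprague-Dawley rats (250–300 g) under ether anesthesia were given an iv injection of no-carrier-added 125I-labelled agent (10–15 μCi in 0.1 mL saline). The agent was iodinated with chloramine-T in acetate buffer and purified by C-18 HPLC. Groups of N = 3 were killed at 0.25, 1 and 4 h. Blood and tissues were weighed and γ-counted. Values are % ID·kg/g, mean (range).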

Rattus norvegicus [3] = test: The biodistribution of the [125I]-labeled compound in rats after intravenous injection was evaluated in kidney at 1.00 hrs; value ranges from 0.26-0.35 (ID.kg/g); assay type: ADME, organism-based; method in brief: as §1
Rattus norvegicus [4] = test: The biodistribution of the [125I]-labeled compound in rats after intravenous injection was evaluated in fat at 1.00 hrs; value ranges from 0.07-0.09 (ID.kg/g); assay type: ADME, organism-based, Adipose tissue; method in brief: as §2
Rattus norvegicus [5] = test: The biodistribution of the [125I]-labeled compound in rats after intravenous injection was evaluated in blood at 4.00 hrs; value ranges from […]-0.09 (ID.kg/g); assay type: ADME, organism-based; method in brief: as §2
Rattus norvegicus [6] = test: The biodistribution of the [125I]-labeled compound in rats after intravenous injection was evaluated in muscle at 1.00 hrs; value ranges from 0.03-0.04 (ID.kg/g); assay type: ADME, organism-based, Muscle tissue
Method in brief: (§3)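 Male Sprague-Dawley rats (250–300 g) under ether anesthesia given iv 0.1 mL saline containing 10–15 μCi of NCA ¹²⁵I-labeled agent (chloramine-T iodination, HPLC-purified). Groups of 3 killed at 0.25, 1 and 4 h. Blood and tissues excised, weighed and γ-counted. Values are mean (range) of % injected dose × body mass (kg) per gram of tissue.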

Rattus norvegicus [7] = test: The biodistribution of the [125I]-labeled compound in rats after intravenous injection was evaluated in kidney at 4.00 hrs; value ranges from 0.26-0.35 (ID.kg/g); assay type: ADME, organism-based; method in brief: as §1
Rattus norvegicus [8] = test: The biodistribution of the [125I]-labeled compound in rats after intravenous injection was evaluated in brain at 4.00 hrs; value ranges from 0.04-0.05 (ID.kg/g); assay type: ADME, organism-based; method in brief: as §2
Rattus norvegicus [9] = test: The biodistribution of the [125I]-labeled compound in rats after intravenous injection was evaluated in fat at 0.25 hr (ID. kg/g); assay type: ADME, organism-based, Adipose tissue; method in brief: as §2
Rattus norvegicus [10] = test: The biodistribution of the [125I]-labeled compound in rats after intravenous injection was evaluated in liver at 0.25 hr; value ranges from 0.69-1.03 (ID.kg/g); assay type: ADME, organism-based; method in brief: as §1
Rattus norvegicus [11] = test: The biodistribution of the [125I]-labeled compound in rats after intravenous injection was evaluated in brain at 0.25 hrs; value ranges from 0.23-0.25 (ID.kg/g); assay type: ADME, organism-based; method in brief: as §2
Rattus norvegicus [12] = test: The biodistribution of the [125I]-labeled compound in rats after intravenous injection was evaluated in thyroid at 1.00 hrs; value ranges from 2.56-3.24 (ID.kg/g); assay type: ADME, organism-based, Thyroid gland; method in brief: as §3
Rattus norvegicus [13] = test: The biodistribution of the [125I]-labeled compound in rats after intravenous injection was evaluated in heart at 0.25 hrs (ID.kg/g); assay type: ADME, organism-based; method in brief: as §2
Rattus norvegicus [14] = test: The biodistribution of the [125I]-labeled compound in rats after intravenous injection was evaluated in lung at 4.00 hrs (ID.kg/g); assay type: ADME, organism-based; method in brief: as §1
Rattus norvegicus [15] = test: The biodistribution of the [125I]-labeled compound in rats after intravenous injection was evaluated in fat at 4.00 hrs; value ranges from 0.07-0.09 (ID.kg/g); assay type: ADME, organism-based, Adipose tissue; method in brief: as §2
Rattus norvegicus [16] = test: The biodistribution of the [125I]-labeled compound in rats after intravenous injection was evaluated in adrenal at 4.00 hrs; value ranges from 0.20-0.32 (ID.kg/g); assay type: ADME, organism-based; method in brief: as §2
Rattus norvegicus [17] = test: The biodistribution of the [125I]-labeled compound in rats after intravenous injection was evaluated in liver at 4.00 hrs; value ranges from 0.40-0.61 (ID.kg/g); assay type: ADME, organism-based; method in brief: as §1
Rattus norvegicus [18] = test: The biodistribution of the [125I]-labeled compound in rats after intravenous injection was evaluated in lung at 0.25 hrs; value ranges from 0.52-0.58 (ID.kg/g); assay type: ADME, organism-based; method in brief: as §1
Rattus norvegicus [19] = test: The biodistribution of the [125I]-labeled compound in rats after intravenous injection was evaluated in thyroid at 4.00 hrs; value ranges from 14.14-15.81 (ID.kg/g); assay type: ADME, organism-based, Thyroid gland; method in brief: as §3
Rattus norvegicus [20] = test: The biodistribution of the [125I]-labeled compound in rats after intravenous injection was evaluated in thyroid at 0.25 hrs; value ranges from 1.31-2.46( ID.kg/g); assay type: ADME, organism-based, Thyroid gland; method in brief: as §3
Rattus norvegicus [21] = test: The biodistribution of the [125I]-labeled compound in rats after intravenous injection was evaluated in blood at 0.25 hrs (ID.kg/g); assay type: ADME, organism-based; method in brief: as §2
Rattus norvegicus [22] = test: The biodistribution of the [125I]-labeled compound in rats after intravenous injection was evaluated in muscle at 4.00 hrs (ID.kg/g); assay type: ADME, organism-based, Muscle tissue; method in brief: as §3
Rattus norvegicus [23] = test: The biodistribution of the [125I]-labeled compound in rats after intravenous injection was evaluated in muscle at 0.25 hrs; value ranges from 0.03-0.04 (ID.kg/g); assay type: ADME, organism-based, Muscle tissue; method in brief: as §3
Rattus norvegicus [24] = test: The biodistribution of the [125I]-labeled compound in rats after intravenous injection was evaluated in adrenal at 1.00 hrs; value ranges from 0.84-1.04 (ID.kg/g); assay type: ADME, organism-based; method in brief: as §2
Rattus norvegicus [25] = test: The biodistribution of the [125I]-labeled compound in rats after intravenous injection was evaluated in brain at 1.00 hrs; value ranges from 0.14-0.15 (ID.kg/g); assay type: ADME, organism-based; method in brief: as §2
Rattus norvegicus [26] = test: The biodistribution of the [125I]-labeled compound in rats after intravenous injection was evaluated in kidney at 0.25 hr; value ranges from 0.28-0.32 (ID.kg/g); assay type: ADME, organism-based; method in brief: as §1
Rattus norvegicus [27] = test: The biodistribution of the [125I]-labeled compound in rats after intravenous injection was evaluated in blood at 1.00 hrs (ID.kg/g); assay type: ADME, organism-based; method in brief: as §2
Rattus norvegicus [28] = test: The biodistribution of the [125I]-labeled compound in rats after intravenous injection was evaluated in heart at 1.00 hrs; value ranges from 0.08-0.09 (ID.kg/g); assay type: ADME, organism-based; method in brief: as §2
Rattus norvegicus [29] = test: The biodistribution of the [125I]-labeled compound in rats after intravenous injection was evaluated in heart at 4.00 hrs; value ranges from 0.04-0.06 (ID.kg/g); assay type: ADME, organism-based; method in brief: as §1
Rattus norvegicus [30] = test: The biodistribution of the [125I]-labeled compound in rats after intravenous injection was evaluated in lung at 1.00 hrs; value ranges from 0.34-0.43 (ID.kg/g); assay type: ADME, organism-based; method in brief: as §1

## CCN1CCN(c2ccc(I)cc2)CC1
Rattus norvegicus [1]
  Biodistribution: 0.58%
Rattus norvegicus [2]
  Biodistribution: 1.44%
Rattus norvegicus [3]
  Biodistribution: 0.35%
Rattus norvegicus [4]
  Biodistribution: 0.09%
Rattus norvegicus [5]
  Biodistribution: 0.09%
Rattus norvegicus [6]
  Biodistribution: 0.04%
Rattus norvegicus [7]
  Biodistribution: 0.35%
Rattus norvegicus [8]
  Biodistribution: 0.05%
Rattus norvegicus [9]
  Biodistribution: 0.09 % ID·kg/g
Rattus norvegicus [10]
  Biodistribution: 1.03%
Rattus norvegicus [11]
  Biodistribution: 0.25%
Rattus norvegicus [12]
  Biodistribution: 3.24%
Rattus norvegicus [13]
  Biodistribution: 0.1%
Rattus norvegicus [14]
  Biodistribution: 0.17%
Rattus norvegicus [15]
  Biodistribution: 0.09%
Rattus norvegicus [16]
  Biodistribution: 0.32%
Rattus norvegicus [17]
  Biodistribution: 0.61%
Rattus norvegicus [18]
  Biodistribution: 0.58%
Rattus norvegicus [19]
  Biodistribution: 15.81%
Rattus norvegicus [20]
  Biodistribution: 2.46%
Rattus norvegicus [21]
  Biodistribution: 0.04 % ID·kg/g
Rattus norvegicus [22]
  Biodistribution: 0.02 %ID·kg/g
Rattus norvegicus [23]
  Biodistribution: 0.04%
Rattus norvegicus [24]
  Biodistribution: 1.04%
Rattus norvegicus [25]
  Biodistribution: 0.16%
Rattus norvegicus [26]
  Biodistribution: 0.38%
Rattus norvegicus [27]
  Biodistribution: 0.07 % ID·kg/g
Rattus norvegicus [28]
  Biodistribution: 0.09%
Rattus norvegicus [29]
  Biodistribution: 0.06%
Rattus norvegicus [30]
  Biodistribution: 0.43%
